Bioassay records: PubChem BioAssay, Broad Institute
E-selectin induc – induces E-selectin expression in human endothelial cells; P16581; HUVEC E-selectin immunofluorescence imaging; normalized: neutral wells 0, TNF-alpha wells 100; activation, % at 7.58 µM; actives 0.37% (n = 260,000); AID 686992;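 active = mean E-selectin-positive cell signal at least 10% of the positive control, reached in at least 60% of replicates, without over 20% cell loss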
Target sequence (P16581 whole entry, looked up): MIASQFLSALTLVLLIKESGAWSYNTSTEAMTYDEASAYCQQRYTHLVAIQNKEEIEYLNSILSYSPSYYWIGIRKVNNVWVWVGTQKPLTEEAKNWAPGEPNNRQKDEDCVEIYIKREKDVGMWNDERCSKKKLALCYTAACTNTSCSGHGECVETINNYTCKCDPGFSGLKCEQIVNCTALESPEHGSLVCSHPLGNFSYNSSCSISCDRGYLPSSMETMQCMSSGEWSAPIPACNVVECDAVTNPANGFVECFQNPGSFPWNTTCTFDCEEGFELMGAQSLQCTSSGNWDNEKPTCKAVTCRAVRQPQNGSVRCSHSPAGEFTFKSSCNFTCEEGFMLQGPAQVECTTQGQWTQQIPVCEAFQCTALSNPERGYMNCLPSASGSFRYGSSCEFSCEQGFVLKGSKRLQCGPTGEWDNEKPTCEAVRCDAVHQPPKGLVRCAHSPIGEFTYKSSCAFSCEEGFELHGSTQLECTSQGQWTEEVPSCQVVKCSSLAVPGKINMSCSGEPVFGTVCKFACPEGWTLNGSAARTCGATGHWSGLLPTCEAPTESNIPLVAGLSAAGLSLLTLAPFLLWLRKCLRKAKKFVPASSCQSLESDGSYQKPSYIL
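Test system – human umbilical vein endothelial cells (HUVEC), E-selectin induction · Input – 3,000 HUVEC seeded per well · Buffer or medium – EGM-2, gelatin · Compound dosing – single-point compound dose · Detection – immunofluorescence imaging · Measure – percent E-selectin-positive cells · Controls – TNF-alpha high, DMSO low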
S100A4 MyoIIA – inhibitors of human S100A4 binding to myosin IIA peptide. P26447. S100A4/TAMRA-MyoIIA peptide fluorescence polarization. inhibition, % at 10.7 µM. actives 0.14% (n = 360,000). AID 652163;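 active = mean inhibition of at least 70% across replicates, with every replicate also reaching that level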
Target sequence (P26447 whole entry, looked up): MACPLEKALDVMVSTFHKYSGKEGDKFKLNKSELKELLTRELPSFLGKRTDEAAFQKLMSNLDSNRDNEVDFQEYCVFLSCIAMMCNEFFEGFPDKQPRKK
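System – human S100A4 monomer protein, biochemical binding assay · Buffer or medium – Calcium-containing HEPES buffer, pH 7.2 · Timing – 5 min between mix addition and reading · Also added – TAMRA-labelled myosin IIA heavy-chain peptide probe, 5 nM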
SIRT5 inh – blocks human SIRT5 desuccinylation of peptide. Purified SirT5, succinyl-peptide AMC, trypsin-coupled fluorescence. inhibition, % at 15 µM. actives 1.1% (n = 330,000). AID 652115; in the data active = inhibition above about 15%
FGF22 binding – FGF22 (human) thermal shift binding. AID 651658. recombinant FGF22 thermal shift, SYPRO orange fluorescence; percent of sucrose octasulfate shift, DMSO zero. actives 1.5% (n = 340,000). activity (Tm shift, normalised), % at 9.99 µM. Q9HCT0;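 active = mean Tm shift, scaled 0 neutral to 100 positive control, at about 1.3% or above, every replicate too, limit read from the data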
miR122 inh – miR-122 inhibition in Huh7 cells; actives 0.3% (n = 340,000); Huh7 miR-122 Renilla luciferase sensor, 48 h; neutral wells = 0, positive control = 100; AID 602342; activation (reporter increase), % at 12.5 µM;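 active = mean replicate activation score at least 90 and every replicate individually at or above 90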;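 also: higher luciferase means less miR-122 activity so hits act as miR-122 inhibitors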
Starred values were filed as active, the others as inactive; / = no result given; [ ] = another dose, or the depositor's remark. A selection: hits, their analogues and other compounds. The true share with any hit is near 2.5%.

SMILES | E-selectin induc | S100A4 MyoIIA | SIRT5 inh | FGF22 binding | miR122 inh
O=C(NCC[C@H]1CC[C@@H](NS(=O)(=O)c2cccc(F)c2)[C@H](CO)O1)C1CCOCC1 | -0.4 | -2.6 | -2.2 | -0.3 | /
CCC(=O)N1C[C@H]2[C@@H](c3ccccc31)[C@@H](CO)N2CC1CCCC1 | -0.2 | 3.0 | 16.2* | -1.1 | -9.5[16.7 µM]
COc1ccc(S(=O)(=O)Nc2ccc3c(c2)C(=O)N([C@H](C)CO)C[C@@H](C)[C@H](CN(C)C(=O)NC(C)C)OCCCC[C@@H](C)O3)cc1 | 0.2 | -1.2 | 4.0 | 0.0 | -1.3[16.7 µM]
CCC(=O)N1CCCCN2[C@H](CO)[C@H](c3ccc(C#Cc4cccnc4)cc3)[C@H]2C1 | -0.3 | -23.5 | 1.6 | 0.0 | -3.2[16.7 µM]
CCCC#Cc1ccc2c(c1)O[C@@H](CN(C)S(=O)(=O)c1cccc(F)c1)[C@@H](C)CN([C@H](C)CO)S2(=O)=O | -0.2 | -0.8 | 1.0 | -0.1 | 61.6[16.7 µM]
COc1ccc2c3c(n(C)c2c1)[C@@H](CO)N(C(=O)c1cnccn1)CC31CCN(C)CC1 | -0.3 | / | / | 0.0 | /
O=C(NC[C@H]1CC[C@@H]2[C@@H](CN2Cc2cc(-c3ccccc3)on2)O1)c1ccc2c(c1)OCO2 | / | -4.3 | -3.1 | / | /
CCOC(=O)C1CCc2c(ccc3ccccc23)N1CCC#N (stereo not given) | 0.4 | 4.8 | 34.9* | -0.1 | 2.3
Cc1cn(CC(=O)NCCCn2ccnc2)c(=O)[nH]c1=O | 1.5 | 1.7 | 15.3* | 0.3 | -1.4
COc1ccc2c3c([nH]c2c1)[C@H](CO)N(C(=O)Nc1ccc(F)cc1)CC31CCN(S(=O)(=O)c2cccc(F)c2)CC1 | -0.9 | -6.4 | 5.7 | 0.0 | /
C[C@@H]1CN([C@H](C)CO)C(=O)c2cc(NC(=O)Nc3cccc4ccccc34)ccc2O[C@@H]1CN(C)Cc1ccc(C(=O)Nc2ccccc2N)cc1 | 5.7 | 15.8 | 15.4* | -0.3 | 14.3[16.7 µM]
COc1ncnc2c1ncn2CCCN1CCN(Cc2cccc3ccccc23)CC1 | -0.6 | -2.4 | 26.4* | -0.2 | -9.5
COc1ccc(S(=O)(=O)Nc2ccc3c(c2)C(=O)N([C@H](C)CO)C[C@H](C)[C@H](CN(C)S(=O)(=O)c2ccc(F)cc2)OCCCC[C@H](C)O3)cc1 | -0.1 | 6.8 | 14.0 | 0.0 | -13.6[16.7 µM]
CO[C@@H](CN(C)C(=O)c1cnccn1)[C@@H](C)CN([C@@H](C)CO)S(=O)(=O)c1ccc(C)cc1 | 0.0 | 12.9 | 4.5 | -0.1 | /
COc1ccccc1C(=O)/C=C/c1ccc(N2CCCCC2)c([N+](=O)[O-])c1 | 0.0 | -5.0 | -1.7 | 0.1 | 7.6
C[C@H]1CN([C@@H](C)CO)C(=O)c2cccc(NC(=O)c3ccncc3)c2O[C@H]1CN(C)Cc1ccc(C(=O)Nc2ccccc2N)cc1 | 50.9* | 6.2 | / | -0.1 | /
CCCN(C)C[C@H]1OCCCC[C@@H](C)Oc2ccc(NS(=O)(=O)c3cccs3)cc2C(=O)N([C@@H](C)CO)C[C@@H]1C | 0.1 | -27.0 | -4.4 | -0.5 | 13.4[16.7 µM]
Nc1nc(-c2ccc(Cl)cc2)nnc1-c1ccc(Br)cc1 | / | -4.7 | -3.6 | 43.5* | -4.2
COc1ccc(Cc2nc3c([nH]2)c(=O)n(C)c(=O)n3C)cc1OC | 0.0 | -0.8 | / | 43.5* | /
Cc1ccc(S(=O)(=O)N[C@@H]2CC[C@@H](CC(=O)NCCc3ccncc3)O[C@H]2CO)cc1 | -0.6 | 24.1 | 0.9 | -0.5 | /
Cc1ccc(S(=O)(=O)NC[C@@H]2CC[C@@H]3[C@@H](CN3Cc3ccccc3C(=O)O)O2)cc1 | / | 14.5 | 4.7 | / | /
CSc1nc(N)nc2c1ncn2CC(=O)NCc1ccc2c(c1)OCO2 | 0.6 | -2.9 | 21.4* | -0.2 | -2.6
CCCSc1nnc(NC(=O)CSc2sc3c(O)cc(=O)[nH]c3c2C#N)s1 | / | 1.4 | 26.1* | 0.0 | 5.7
Cc1ccccc1OCC1CNC(=O)O1 (stereo not given) | 0.0 | -2.8 | 0.6 | 43.1* | -11.4
N#CC(c1ccccn1)c1ncc(C(F)(F)F)cc1Cl (stereo not given) | 1.6 | 1.1 | -4.1 | 43.4* | -4.2
SMILES | E-selectin induc | S100A4 MyoIIA | SIRT5 inh | FGF22 binding | miR122 inh
CCN1C(=O)C(C)C=C(C)C=C1C (stereo not given) | 1.2 | 0.8 | / | 43.6* | -3.0
O=C(C[C@@H]1C=C[C@@H](NC(=O)c2cccc(F)c2)[C@H](CO)O1)Nc1nccs1 | -0.3 | 5.7 | 3.1 | -0.1 | /
N#C[C@H]1[C@H](c2ccc(C#CC3CCCC3)cc2)[C@@H](CO)N1C(=O)c1cccc(F)c1 | -0.2 | 10.9 | 1.2 | / | /
CCOC(=O)C(C)Oc1cc(Cl)c(C=O)cc1OC (stereo not given) | / | -4.3 | 15.8* | 0.3 | /
COc1cc(-c2nc(-c3cccc(C)c3)no2)cc(OC)c1OC | / | / | / | / | -4.3
C[C@H](CO)N1C[C@H](C)[C@H](CN(C)C(=O)Nc2ccccc2)Oc2ccc(NC(=O)C3CCCCC3)cc2C1=O | 0.5 | -35.2 | -0.1 | -0.1 | 4.5[16.7 µM]
CCOc1ccc(S(=O)(=O)N2CCCCC2)c(C)c1C | / | 0.2 | -4.6 | 43.0* | /
C[C@H](O)C#Cc1ccc2c(c1)O[C@@H](CN(C)Cc1ccc(-c3ccccc3)cc1)[C@H](C)CN([C@H](C)CO)S2(=O)=O | -0.1 | 1.4 | 27.8* | 0.0 | -45.3[16.7 µM]
Cc1ccc(S(=O)(=O)N(C)C[C@H]2Oc3c(NS(=O)(=O)c4ccc(Cl)cc4)cccc3C(=O)N([C@@H](C)CO)C[C@H]2C)cc1 | -0.2 | -13.8 | 2.6 | -0.1 | 1.8[16.7 µM]
Cc1cccc(S(=O)(=O)N(C)C[C@H]2OCc3ccccc3-c3c(n(C)c4ccccc34)C(=O)N([C@@H](C)CO)C[C@H]2C)c1 | -0.5 | 1.0 | 4.7 | -0.1 | /
CCNC(=O)C[C@H]1CC[C@H]2[C@@H](COc3ccc(NS(=O)(=O)c4ccccc4C)cc3C(=O)N2C)O1 | -0.1 | -9.4 | 18.3* | -0.1 | 1.3[16.7 µM]
CCS(=O)(=O)N1CC(=O)N2[C@H](C1)[C@@H](c1ccc(C#CCC(C)C)cc1)[C@@H]2CO | 0.2 | 0.9 | -1.3 | 0.1 | /
C[C@@H]1CCCCO[C@H](CN(C)CC2CCCCC2)[C@@H](C)CN([C@H](C)CO)C(=O)c2cc(NS(=O)(=O)c3ccccc3)ccc2O1 | -0.1 | 7.9 | -14.0 | -0.1 | 9.2[16.7 µM]
COc1ccc(NC(=O)CSc2nnnn2C2CCCCC2)cc1 | 0.2 | 2.7 | -4.1 | -0.3 | /
Cc1ccccc1C(=O)NCC(=O)O | 0.1 | -7.2 | 10.6 | 43.0* | -5.8
CC(C)NC(=O)N(C)C[C@H]1Oc2ccc(NC(=O)Nc3cccc4ccccc34)cc2C(=O)N([C@@H](C)CO)C[C@@H]1C | 0.0 | 8.5 | 1.1 | -0.1 | -7.4[16.7 µM]
C[C@@H]1CCCCO[C@@H](CN(C)C(=O)Nc2ccc(C(F)(F)F)cc2)[C@H](C)CN([C@@H](C)CO)C(=O)c2cc(NC(=O)Nc3ccc4c(c3)OCO4)ccc2O1 | 0.1 | -3.6 | 15.5* | 0.3 | 3.7[16.7 µM]
COc1ccc(S(=O)(=O)NCc2ccccc2)cc1 | / | / | / | / | 112.8*
COCCNC(=O)c1onc(CSc2cccc(OC)c2)c1C(=O)NCCOC | 1.0 | -3.6 | 22.0* | 0.1 | 7.1
COc1ccc(S(=O)(=O)N(C)C[C@H]2OCCCC[C@@H](C)Oc3ccc(NS(=O)(=O)c4ccc(Cl)cc4)cc3C(=O)N([C@H](C)CO)C[C@H]2C)cc1 | 0.1 | -31.3 | 22.7* | -0.6 | /
O=C1N[C@@H](Cc2ccccc2)COCc2cn(nn2)CC[C@@H]1Cc1ccccc1 | -0.1 | 0.2 | 0.3 | 0.0 | /
CCCn1nc2cc(C(=O)NCc3ccc(OC(F)(F)F)cc3)ccc2c1OCC | -0.1 | -1.7 | -4.5 | 43.0* | /
CCN(CC)c1ncnc2c1cnn2Cc1ccc(Cl)cc1 | / | -7.5 | -1.7 | 43.3* | /
